Source: ChEMBL document CHEMBL1152185, “Synthesis of a novel 6,14-epoxymorphinan derivative and its pharmacology” (Bioorg Med Chem Lett, 2008)
Active and inactive are the calls of the source. The rule behind the calls is not given here.

How the values were obtained:
[1] = target: Kappa-type opioid receptor (Cavia porcellus, UniProt P41144); experiment: Displacement of [3H]U69,593 from kappa opioid receptor in guinea pig cerebellum; format: tissue-based
Mu-type opioid receptor = Mu-type opioid receptor (Mus musculus, UniProt P42866); experiment: Displacement of [3H]DAMGO from mu opioid receptor in mouse whole brain without cerebellum
Outline: (§1)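 Competition binding on mouse whole-brain membranes, using [³H]DAMGO for mu and [³H]DPDPE for delta. % specific binding was plotted against log concentration, and IC50 was derived from the curve.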

[2] = target: Delta-type opioid receptor (Mus musculus, UniProt P32300); experiment: Displacement of [3H]DPDPE from delta opioid receptor in mouse whole brain without cerebellum; outline: as §1
[3] = target: Kappa-type opioid receptor (Mus musculus) (UniProt P33534); experiment: Agonist activity at kappa opioid receptor-mediated G-protein activation in mouse whole brain membrane without cerebellum at 10 uM by [35S]GTPgammaS binding assay; format: functional, cell membranes
Outline: (§2)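 Mouse whole-brain membranes (cerebellum removed) incubated with [³⁵S]GTPγS and GDP plus agonist at 10^-5 M, alone or together with nor-BNI or b-FNA (levels not given). The read-out is % stimulation of [³⁵S]GTPγS binding.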

Mus musculus [4] = experiment: Antinociceptive activity in mouse assessed as inhibition of analgesia at 10 mg/kg, sc pretreated with 20 mg/kg, sc nor-BNI for 24 hrs by hotplate test; format: functional, organism-based
Outline: (§3)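 Mice were given agonist 10 mg/kg sc, and antinociception was read in the hot-plate and tail-flick tests. Pretreatment was saline or nor-BNI (5 or 20 mg/kg sc) 24 h before agonist. Data are mean with SEM, n = 6–8, compared with the saline–agonist group.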

Mus musculus [5] = experiment: Antinociceptive activity in mouse assessed as inhibition of analgesia at 10 mg/kg, sc pretreated with 20 mg/kg, sc nor-BNI for 24 hrs by tail-flick test; format: functional, organism-based; outline: as §3
Mus musculus [6] = experiment: Antinociceptive activity in mouse assessed as inhibition of analgesia at 10 mg/kg, sc pretreated with 3 mg/kg, sc NTI for 24 hrs by hotplate test; format: functional, organism-based
Outline: (§4)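 Mouse hot-plate and tail-flick antinociception after agonist 10 mg/kg sc. Pretreatment was saline, b-FNA 20 mg/kg sc or NTI 3 mg/kg sc, given at 24 h or 30 min before agonist. Data are mean with SEM of 6–8 trials.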

Mus musculus [7] = experiment: Antinociceptive activity in mouse at 10 mg/kg, sc by tail-flick test; format: functional, organism-based; parameters: dose 10 mg/kg; outline: as §3
[8] = target: Kappa-type opioid receptor (Mus musculus) (UniProt P33534); experiment: Agonist activity at kappa opioid receptor-mediated G-protein activation in mouse whole brain membrane without cerebellum at 10 uM by [35S]GTPgammaS binding assay in presence of beta-funaltrexamine; format: functional, cell membranes; outline: as §2
Mus musculus [9] = experiment: Antinociceptive activity in mouse assessed as inhibition of analgesia at 10 mg/kg, sc pretreated with 3 mg/kg, sc NTI for 24 hrs by tail-flick test; format: functional, organism-based; outline: as §4
Mus musculus [10] = experiment: Antinociceptive activity in mouse assessed as inhibition of analgesia at 10 mg/kg, sc pretreated with 20 mg/kg, sc beta-funaltrexamine for 24 hrs by tail-flick test; format: functional, organism-based; outline: as §4
[11] = target: Kappa-type opioid receptor (Mus musculus) (UniProt P33534); experiment: Agonist activity at kappa opioid receptor-mediated G-protein activation in mouse whole brain membrane without cerebellum at 10 uM by [35S]GTPgammaS binding assay in presence of nor-BNI; format: functional, cell membranes; outline: as §2
Mus musculus [12] = experiment: Antinociceptive activity in mouse assessed as inhibition of analgesia at 10 mg/kg, sc pretreated with 20 mg/kg, sc beta-funaltrexamine for 24 hrs by hotplate test; format: functional, organism-based; outline: as §4
Mus musculus [13] = experiment: Antinociceptive activity in mouse at 10 mg/kg, sc by hotplate test; format: functional, organism-based; parameters: dose 10 mg/kg; outline: as §3

Kappa-type opioid receptor (Mus musculus), sequence (P33534 whole entry): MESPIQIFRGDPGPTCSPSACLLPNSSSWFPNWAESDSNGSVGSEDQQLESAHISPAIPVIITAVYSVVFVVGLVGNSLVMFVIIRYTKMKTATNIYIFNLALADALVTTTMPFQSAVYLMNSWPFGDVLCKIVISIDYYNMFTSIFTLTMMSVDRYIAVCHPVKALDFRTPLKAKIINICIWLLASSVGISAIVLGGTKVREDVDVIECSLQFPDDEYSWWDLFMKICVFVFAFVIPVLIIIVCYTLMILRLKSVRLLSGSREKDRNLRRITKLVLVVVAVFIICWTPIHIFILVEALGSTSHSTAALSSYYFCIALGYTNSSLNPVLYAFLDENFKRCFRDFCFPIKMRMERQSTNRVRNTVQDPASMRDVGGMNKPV
Mu-type opioid receptor, sequence (P42866 whole entry): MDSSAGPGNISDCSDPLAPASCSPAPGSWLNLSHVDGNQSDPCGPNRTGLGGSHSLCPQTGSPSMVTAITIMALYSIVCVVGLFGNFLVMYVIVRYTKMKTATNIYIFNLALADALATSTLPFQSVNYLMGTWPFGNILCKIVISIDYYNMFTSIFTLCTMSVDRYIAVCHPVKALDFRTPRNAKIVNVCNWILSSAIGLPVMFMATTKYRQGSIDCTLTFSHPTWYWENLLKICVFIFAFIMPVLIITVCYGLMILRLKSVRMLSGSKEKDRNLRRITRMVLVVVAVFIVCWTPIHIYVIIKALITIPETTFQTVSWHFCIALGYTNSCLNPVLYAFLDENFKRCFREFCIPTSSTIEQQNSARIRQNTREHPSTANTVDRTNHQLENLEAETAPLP
Delta-type opioid receptor, sequence (P32300 whole entry): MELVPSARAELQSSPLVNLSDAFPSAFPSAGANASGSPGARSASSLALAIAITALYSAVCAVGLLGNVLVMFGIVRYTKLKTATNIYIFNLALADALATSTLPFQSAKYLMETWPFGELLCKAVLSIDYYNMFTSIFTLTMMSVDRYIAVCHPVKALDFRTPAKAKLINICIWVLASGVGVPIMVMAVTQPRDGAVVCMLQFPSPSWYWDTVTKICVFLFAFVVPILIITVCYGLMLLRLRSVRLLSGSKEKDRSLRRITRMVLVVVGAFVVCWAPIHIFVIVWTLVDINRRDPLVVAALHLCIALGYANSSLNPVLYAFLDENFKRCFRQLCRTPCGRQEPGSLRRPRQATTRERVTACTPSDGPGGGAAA
Kappa-type opioid receptor, sequence (P41144 whole entry): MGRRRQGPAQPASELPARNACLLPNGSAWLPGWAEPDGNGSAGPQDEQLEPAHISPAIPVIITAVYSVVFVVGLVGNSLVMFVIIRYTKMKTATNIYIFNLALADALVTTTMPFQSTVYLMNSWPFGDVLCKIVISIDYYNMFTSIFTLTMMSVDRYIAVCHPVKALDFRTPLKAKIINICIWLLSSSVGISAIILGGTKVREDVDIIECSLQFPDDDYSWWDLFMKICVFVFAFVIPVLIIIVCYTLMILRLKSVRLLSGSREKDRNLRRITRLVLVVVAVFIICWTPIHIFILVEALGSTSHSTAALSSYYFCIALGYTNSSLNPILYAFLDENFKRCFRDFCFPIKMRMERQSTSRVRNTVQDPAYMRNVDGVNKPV

Compound | Ki [1] [nM] | Ki (Mu-type opioid receptor) [nM] | Ki [2] [nM] | Activity [3] [%] | Activity (Mus musculus [4]) | Activity (Mus musculus [5]) | IC50 (Mu-type opioid receptor) [nM] | Activity (Mus musculus [6]) | Activity (Mus musculus [7]) | IC50 [2] [nM] | Activity [8] [%] | Activity (Mus musculus [9]) | Activity (Mus musculus [10]) | Activity [11] [%] | Activity (Mus musculus [12]) | Activity (Mus musculus [13])
O=C1N(CCc2ccccc2)CO[C@]12CC[C@@]1(O)[C@@H]3Cc4ccc(O)c5c4[C@@]1(CCN3CC1CC1)[C@H]2O5 | 8.66 | 4.54 | 4.82 | – | – | – | – | – | – | – | – | – | – | – | – | –
O=C(NC[C@]12CC[C@@]3(O1)[C@@H]1Cc4ccc(O)cc4[C@@]3(CCN1CC1CC1)C2)c1ccccc1 | – | – | – | 29.8 | Active | Active | 0.288 | inactive | Active | 2.07 | 19.2 | inactive | inactive | 10.7 | inactive | Active
